Compound activity: PubChem BioAssay, several laboratories
In the library only some 2.3% were active in any assay of this set; here they are far more common.
FN deposit inh: inhibitors of fibronectin matrix deposition, primary screen, AH1F cells, Alexa488-fibronectin fluorescence, plate reader; AID 743247, 2014; inhibition, % at 12.6 µM; AH1F fibroblasts, overnight; hit rate 0.086% among 350,000;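 active = mean inhibition across replicates of 30% or more, regardless of how many single replicates reach that level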;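 also: positive control wells lacked labelled fibronectin entirely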
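Material: AH1F fibroblast monolayer depositing Alexa488-labelled fibronectin into matrix | Input: 10000 AH1F cells/well | Medium: DMEM plus 2% serum, read in PBS | Reagent: Alexa488-fibronectin, 24 nM final in well | Compound dosing: One dose per compound, pinned | Schedule: 1 h adhesion, overnight exposure | Measured by: Fluorescence at 485 nm excitation, 525 nm emission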
TROY signal inh: inhibitors of TROY-driven NF-kB signaling, primary screen, Q293 LMP1-TROYcd cells, NF-kB luciferase, uHTS; hit rate 0.98% among 360,000; inhibition, % at 10 µM; Q293 LMP1-TROYcd NF-kB luciferase reporter, 4 h; AID 1347056, 2019;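 active = compounds whose plate-normalised and pattern-corrected inhibition of the luciferase reporter signal at the single screening dose is 50% or more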
XiGFP reactiv: activators of inactive X chromosome reactivation, primary screen, imaging, XiGFP fibroblasts, GFP high-content imaging, set 2. XiGFP mouse fibroblasts, % GFP-positive cells imaging, 3 d; cells co-treated with 5-aza-dC sensitizer; scaled so ellipticine positive control = 100%. activation, % at 7.58 µM. hit rate 0.055% among 360,000;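 active = mean normalized replicate activation at least 10% and every replicate at or above 10%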;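 also: 0% = median of on-plate neutral control wells and 100% = ellipticine 6 µM median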
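Assay system: SV40-immortalized XiGFP fibroblast cells, line 68-5-11; buffer or medium: DMEM plus 5-aza-dC sensitizer; compound: one concentration, pinned; timing: compounds 3 days, fix/stain 15 min at room temperature; benchmarks: positive control ellipticine, 6 µM final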
LGR2 antag: inhibitors of bursicon-induced LGR2 CRE-luciferase signal, primary screen, cell-based, HEK293, CRE-luciferase reporter, bursicon stimulation. Drosophila bursicon receptor LGR2 (rickets). bursicon-stimulated, 4 h. inhibition, % at 9.99 µM. hit rate 0.35% among 380,000. AID 720647, 2013;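 active = drop in luminescence signal, shown as inhibition above about 50% in the replicate tests, limit read from the data, passing the limit was not always enough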;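 also: agonist challenge used bursicon conditioned medium at about half maximal strength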
TWEAK-Fn14 inh: inhibitors of TWEAK-Fn14 signaling, primary screen, luciferase reporter cells, uHTS; AID 1159606, 2016; TWEAK-stimulated Fn14 reporter cells, luciferase luminescence, 8 h; inhibition, % at 10 µM; hit rate 2% among 360,000; in the data active = inhibition above about 50%
EWS-Fli block: EWS/Fli-driven NR0B1 reporter inhibitors, primary screen, A673 cells, NR0B1 luciferase, luminescence, MLPCN library; hit rate 0.67% among 350,000; viability-normalised; inhibition, % at 12.6 µM;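 active = mean inhibition of at least 50% after viability correction, with every replicate also passing that limit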;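 also: firefly luciferase signal divided by Alamar Blue viability fluorescence both relative to DMSO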
DNA binder FP: DNA binders by acridine orange displacement, dose response, counter-screen for EWS/Fli inhibitor project, biochemical, fluorescence polarization, cherry-pick; shares compounds with EWS-Fli block; salmon sperm DNA acridine orange fluorescence polarization; AC35, µM (series often up to 68 µM), for inactives: at the top dose activity change, negative = DNA binding; hit rate 2% among 640;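 active = fitted curve reaches a 35% signal fall AC35 below twice the sample's top valid tested dose, actives reach about 48 µM in these data; inactive = the rest, including activity in the rising direction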;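 also: lower polarization ratio signals compound binding to DNA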
* marks the source's active call; other numbers are inactive results; . = no result given.

SMILES | FN deposit inh | TROY signal inh | XiGFP reactiv | LGR2 antag | TWEAK-Fn14 inh | EWS-Fli block | DNA binder FP
Cc1ccc2oc(/N=C(\N)NC(=O)C(C)(C)C)nc2c1 | -8 | 92* | 0 | 100* | 104* | 85* | -6%
CC(=O)Nc1ccc(-c2csc(NC(=O)C3CC(=O)N(c4ccc5c(c4)OCCO5)C3)n2)cc1 (stereo unspecified) | 2 | 39 | 1 | 15 | 14 | 20 | .
CCCC(=O)Nc1ccc2c(c1)OC[C@@H](C)N(Cc1ccccn1)C[C@@H](C)[C@H](OC)CN(C)C2=O | 4 | . | 0 | -36 | . | 5 | .
O=C(O)c1ccc(N/N=C/c2cc(Br)cs2)cc1 | 0 | 49 | 0 | 43 | -6 | 65* | -3%
CN(CC(=O)Nc1ccc(Br)cc1)Cc1ccccc1 | -10 | -17 | 0 | -48 | -31 | -14 | .
CN(C(=O)COC(=O)c1cc(-c2ccccc2Cl)nc2ccccc12)C1CCS(=O)(=O)C1 (stereo unspecified) | . | 1 | 0 | 7 | -15 | 85* | -2%
C[C@H](CO)N1C[C@H](C)[C@H](CN(C)Cc2ccc(C(=O)Nc3ccccc3N)cc2)Oc2ccc(N(C)C)cc2C1=O | -7 | . | -1 | -18 | . | 65* | 3%
Nc1ccc2oc(-c3cc(Br)ccc3Cl)nc2c1 | . | 0 | . | . | 46 | 54* | -7%
CC(=O)Nc1cccc2c1O[C@H](CN(C)C(C)=O)[C@H](C)CN(C)C2=O | -8 | . | 1 | . | . | . | .
COC(=O)C1=C(C)N(Cc2ccccc2C(F)(F)F)C(=NCc2ccc(OC)cc2)NC1c1ccc(C(F)(F)F)cc1 (stereo unspecified) | -18 | . | 0 | 5 | . | 55* | -7%
Nc1ccc2c(c1)OC1(CCCC1)O2 | -8 | 68* | 0 | 15 | 90* | 68* | -5%
C[C@@H]1CN([C@H](C)CO)C(=O)c2cc(NS(=O)(=O)c3cccs3)ccc2O[C@@H](C)CCCCO[C@@H]1CN(C)C(=O)Cc1ccccc1 | . | . | 0 | 5 | . | -7 | .
O=C(CSc1nnnn1-c1ccc(Cl)cc1)N1CCNC1=O | -10 | -15 | 0 | 27 | -13 | -7 | .
C[C@H]1O[C@@H](O[C@H]2[C@@H](O)C[C@H](O[C@H]3[C@@H](O)C[C@H](O[C@H]4CC[C@@]5(C)[C@H](CC[C@@H]6[C@@H]5C[C@@H](O)[C@]5(C)[C@@H](C7=CC(=O)OC7)CC[C@]65O)C4)O[C@@H]3C)O[C@@H]2C)C[C@H](O)[C@@H]1O | 5 | 53* | 0 | 84* | 69* | 66* | -4%
C[C@@H]1CN([C@@H](C)CO)C(=O)c2cccc(NS(=O)(=O)c3ccccc3)c2O[C@@H]1CN(C)Cc1ccc(C(=O)Nc2ccccc2N)cc1 | . | . | 0 | 0 | . | 52* | 0%
COC(=O)C1=C(C)N(Cc2cccc(C(F)(F)F)c2)C(=NCc2ccc(OC)cc2)NC1c1cccc(F)c1 (stereo unspecified) | 21 | . | 0 | 16 | . | 50* | 0%
Cc1cccc(S(=O)(=O)N2CCCCN3[C@H](C2)[C@H](c2ccc(C#CC4CC4)cc2)[C@@H]3CO)c1 | . | . | 0 | 26 | . | 16 | .
C[C@H](CO)N1C[C@H](C)[C@@H](CN(C)C(=O)c2ccccn2)Oc2ncc(Br)cc2C1=O | 5 | . | 2 | -4 | . | -15 | .
C[C@H]1CN([C@@H](C)CO)C(=O)c2cc(N(C)C)ccc2O[C@H]1CN(C)Cc1ccc(C(=O)Nc2ccccc2N)cc1 | -17 | . | -1 | 10 | . | 61* | -8%
